{
  "source": "ChEMBL document CHEMBL1250434",
  "about": "“A novel achiral seco-cyclopropylpyrido[e]indolone (CPyI) analog of CC-1065 and the duocarmycins: synthesis, DNA interactions, in vivo anticancer and anti-parasitic evaluation” (Bioorg Med Chem, 2010)",
  "tested_on": "L1210",
  "assay": "Cytotoxicity against mouse L1210 cells after 3 days by MTT assay",
  "assay_type": "functional, cell-based",
  "details": "L1210, 72 h",
  "procedure,_shortened": "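Murine tumour cells under continuous drug exposure for 3 days. Growth inhibition measured by MTT assay. IC50 is the concentration inhibiting growth by 50%.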",
  "data": [
    {"smiles": "COc1c(O)c2c(c3cc(C(=O)N4CCc5c4c(O)c(OC)c4[nH]c(C(=O)N6C[C@H]7C[C@@]78C6=CC(=O)c6[nH]cc(C)c68)cc54)[nH]c13)CCN2C(N)=O", "note": "[(+)-CC-1065]", "values": [
      {"measurement": "IC50", "value": 30, "unit": "pM"}
    ]}
  ]
}
